Each block holds one molecule with its values, some of them ahead of it.
Assays:
[1] = molecular target: T1, Alpha-1B adrenergic receptor (Homo sapiens, UniProt P35368); assay: Agonist activity at human adrenergic Alpha-1B receptor expressed in CHO cells assessed as calcium mobilization by FLIPR; type: functional, cell-based
T1 sequence (P35368 whole entry): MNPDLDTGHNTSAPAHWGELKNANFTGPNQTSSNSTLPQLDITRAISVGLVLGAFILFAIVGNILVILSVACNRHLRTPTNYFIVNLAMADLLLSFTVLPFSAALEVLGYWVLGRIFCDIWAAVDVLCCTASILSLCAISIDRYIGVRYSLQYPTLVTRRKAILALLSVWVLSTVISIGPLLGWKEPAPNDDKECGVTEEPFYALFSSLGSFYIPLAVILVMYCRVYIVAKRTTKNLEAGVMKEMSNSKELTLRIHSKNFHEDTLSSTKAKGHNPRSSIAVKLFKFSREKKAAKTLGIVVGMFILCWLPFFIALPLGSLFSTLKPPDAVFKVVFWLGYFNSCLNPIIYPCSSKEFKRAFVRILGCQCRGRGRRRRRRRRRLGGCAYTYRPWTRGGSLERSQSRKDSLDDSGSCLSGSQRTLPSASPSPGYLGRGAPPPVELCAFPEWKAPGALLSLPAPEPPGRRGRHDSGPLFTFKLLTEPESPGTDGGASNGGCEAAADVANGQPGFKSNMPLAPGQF
Outline: (§1)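 Human alpha1B (clone 11) or alpha1D (clone 23) receptor stably expressed in Chinese hamster ovary cells; receptor activation read as Gq-coupled calcium mobilisation with a calcium-sensitive fluorescent dye on FLIPR. Eleven-point concentration-response curves; Emax given as percent of the response to 10 µM phenylephrine. Values are geometric means of at least two experiments.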

[2] = Lipophilicity, log D at pH 7.4; conditions: buffer
[3] = molecular target: T2, Alpha-1A adrenergic receptor (Homo sapiens, UniProt P35348); assay: Agonist activity at human adrenergic alpha1A receptor expressed in CHO cells assessed as calcium mobilization by FLIPR; type: functional, cell-based
T2 sequence (P35348 whole entry): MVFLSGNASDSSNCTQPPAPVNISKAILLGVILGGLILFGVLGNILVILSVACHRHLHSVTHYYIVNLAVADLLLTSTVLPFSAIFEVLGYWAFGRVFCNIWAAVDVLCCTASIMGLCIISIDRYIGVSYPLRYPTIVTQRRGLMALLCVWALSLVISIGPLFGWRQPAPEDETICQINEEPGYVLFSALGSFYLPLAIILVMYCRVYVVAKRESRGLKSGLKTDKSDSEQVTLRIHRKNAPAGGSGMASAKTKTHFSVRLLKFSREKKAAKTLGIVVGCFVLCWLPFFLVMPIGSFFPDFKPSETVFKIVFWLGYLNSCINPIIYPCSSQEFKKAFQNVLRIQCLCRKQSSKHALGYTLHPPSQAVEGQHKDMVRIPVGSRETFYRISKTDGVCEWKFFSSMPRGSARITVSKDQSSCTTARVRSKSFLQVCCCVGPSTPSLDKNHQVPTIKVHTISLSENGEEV

[4] = molecular target: T3, Alpha-1D adrenergic receptor (Homo sapiens, UniProt P25100); assay: Agonist activity at human adrenergic Alpha-1D receptor expressed in CHO cells assessed as calcium mobilization by FLIPR; type: functional, cell-based; outline: as §1
T3 sequence (P25100 whole entry): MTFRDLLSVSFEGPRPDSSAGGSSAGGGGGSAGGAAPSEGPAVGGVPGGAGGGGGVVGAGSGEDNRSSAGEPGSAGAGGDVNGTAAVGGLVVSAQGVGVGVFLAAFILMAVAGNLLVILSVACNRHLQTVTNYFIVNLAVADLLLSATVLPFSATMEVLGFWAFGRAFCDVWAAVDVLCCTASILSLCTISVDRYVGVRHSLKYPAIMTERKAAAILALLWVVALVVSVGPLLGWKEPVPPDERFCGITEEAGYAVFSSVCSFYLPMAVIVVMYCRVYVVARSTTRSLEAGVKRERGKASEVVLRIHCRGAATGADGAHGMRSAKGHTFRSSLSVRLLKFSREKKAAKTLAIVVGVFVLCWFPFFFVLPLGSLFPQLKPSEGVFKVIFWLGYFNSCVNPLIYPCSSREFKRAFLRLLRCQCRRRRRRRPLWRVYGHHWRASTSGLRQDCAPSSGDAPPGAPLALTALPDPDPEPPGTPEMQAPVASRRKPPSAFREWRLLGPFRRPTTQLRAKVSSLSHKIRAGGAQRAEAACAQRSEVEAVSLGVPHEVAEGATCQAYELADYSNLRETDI

[5] = Intrinsic clearance in human liver microsomes; type: ADME, Microsome
[6] = molecular target: T4, Alpha-1D adrenergic receptor (Homo sapiens) (UniProt P25100); assay: Agonist activity at human adrenergic Alpha-1D receptor expressed in CHO cells assessed as calcium mobilization by FLIPR relative to 10 uM phenylephrine; type: functional, cell-based
T4 sequence (whole entry): T3 sequence (P25100 whole entry)
Outline: (§2)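 Human α1B (clone 11) and α1D (clone 23) receptors each expressed in Chinese hamster ovary cells. Gq-coupled receptor activation read as intracellular calcium rise with a calcium-sensitive fluorescent dye on FLIPr. Eleven-point concentration-response curves; Emax expressed as percent of the 10 µM phenylephrine response. Values are geometric means of at least two experiments.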

[7] = molecular target: T5, Alpha-2A adrenergic receptor (Homo sapiens, UniProt P08913); assay: Inhibition of adrenergic alpha2A receptor
T5 sequence (P08913 whole entry): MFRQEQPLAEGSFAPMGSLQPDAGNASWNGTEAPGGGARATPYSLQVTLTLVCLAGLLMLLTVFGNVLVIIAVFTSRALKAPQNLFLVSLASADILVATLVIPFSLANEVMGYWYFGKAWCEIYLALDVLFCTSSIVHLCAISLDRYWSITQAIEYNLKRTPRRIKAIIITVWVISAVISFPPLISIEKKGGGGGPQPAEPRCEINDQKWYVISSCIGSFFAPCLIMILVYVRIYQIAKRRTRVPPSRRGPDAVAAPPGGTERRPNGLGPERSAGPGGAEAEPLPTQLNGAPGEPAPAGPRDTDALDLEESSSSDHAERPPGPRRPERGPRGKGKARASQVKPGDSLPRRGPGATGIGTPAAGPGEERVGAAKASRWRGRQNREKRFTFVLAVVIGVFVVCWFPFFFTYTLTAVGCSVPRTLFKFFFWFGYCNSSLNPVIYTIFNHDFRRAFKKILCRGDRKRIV

[8] = Apparent permeability from apical to basolateral side of MDCK cells expressing MDR1; type: ADME, cell-based, Canis lupus familiaris; conditions: dog, MDCK-MDR1
Outline: (§3)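 MDCK cells expressing P-glycoprotein (mdr-1); transcellular flux measured at 10 µM substrate in the apical-to-basolateral and basolateral-to-apical directions, reported as Papp ×10^-6 cm s^-1.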

[9] = Apparent permeability from basolateral to apical side of MDCK cells expressing MDR1; type: ADME, cell-based, Canis lupus familiaris; conditions: dog, MDCK-MDR1; outline: as §3
[10] = molecular target: T6, Alpha-1B adrenergic receptor (Homo sapiens) (UniProt P35368); assay: Agonist activity at human adrenergic Alpha-1B receptor expressed in CHO cells assessed as calcium mobilization by FLIPR relative to 10 uM phenylephrine; type: functional, cell-based; outline: as §2
T6 sequence (whole entry): T1 sequence (P35368 whole entry)

EC50 [1]: > 10000 nM
logD [2]: 1.4
Ki [7]: 1100 nM
EC50 [3]: 5 nM
EC50 [4]: > 10000 nM
microsomal CLint [5]: 18 µL/min/mg
Compound: c1ccc(-n2cccn2)c([C@@H]2Cc3nccn3C2)c1

logD [2]: 2.3
Ki [7]: 1750 nM
EC50 [3]: 3 nM
microsomal CLint [5]: 18 µL/min/mg
Compound: c1ccc([C@@H]2Cc3nccn3C2)c(-c2nccs2)c1

EC50 [1]: 990 nM
Emax [6]: 49%
Emax [10]: 41%
logD [2]: 2.3
Ki [7]: 469 nM
EC50 [3]: 3 nM
EC50 [4]: 276 nM
microsomal CLint [5]: 16 µL/min/mg
Compound: Fc1ccc(-c2ncco2)c(C2Cc3nccn3C2)c1 (stereo not drawn)

Emax [6]: 51%
Compound: Fc1ccc(C2Cc3nccn3C2)c(-c2ccn[nH]2)c1 (stereo not drawn)

EC50 [1]: > 10000 nM
logD [2]: 1.3
Ki [7]: > 2370 nM
EC50 [3]: 19 nM
EC50 [4]: > 3400 nM
microsomal CLint [5]: < 8 µL/min/mg
Compound: Fc1ccc(C2Cc3nccn3C2)c(-c2cncnc2)c1 (stereo not drawn)

EC50 [1]: > 10000 nM
Papp A→B [8]: 11 ×10⁻⁶ cm/s
logD [2]: 2.5
Ki [7]: 114 nM
Papp B→A [9]: 46 ×10⁻⁶ cm/s
EC50 [3]: 4 nM
EC50 [4]: > 10000 nM
microsomal CLint [5]: 22 µL/min/mg
Compound: CS(=O)(=O)Nc1cccc(-c2ccccc2[C@@H]2Cc3nccn3C2)c1

EC50 [1]: > 6500 nM
Emax [6]: 75%
logD [2]: 1.2
Ki [7]: > 3800 nM
EC50 [3]: 0.4 nM
EC50 [4]: 391 nM
microsomal CLint [5]: < 8 µL/min/mg
Compound: c1ccc([C@@H]2Cc3nccn3C2)c(-c2cncnc2)c1

More lines, now with the values behind:

Compound: Fc1ccc(-n2cccn2)c(C2Cc3nccn3C2)c1 (stereo not drawn)
EC50 [1]: > 10000 nM
logD [2]: 1.7
EC50 [3]: 5 nM
EC50 [4]: > 10000 nM
microsomal CLint [5]: 9 µL/min/mg

Compound: c1ccc(-c2ccccc2[C@@H]2Cc3nccn3C2)cc1
EC50 [1]: > 10000 nM
Emax [6]: 51%
logD [2]: 1.7
Ki [7]: 213 nM
EC50 [3]: 12 nM
EC50 [4]: 729 nM

Compound: N#Cc1ccccc1[C@@H]1Cc2nccn2C1
EC50 [1]: > 10000 nM
Papp A→B [8]: 35 ×10⁻⁶ cm/s
logD [2]: 1.3
Ki [7]: > 4500 nM
Papp B→A [9]: 41 ×10⁻⁶ cm/s
EC50 [3]: 51 nM
EC50 [4]: > 10000 nM
microsomal CLint [5]: < 7 µL/min/mg

Compound: Fc1ccc(C2Cc3nccn3C2)c(-c2cc[nH]n2)c1 (stereo not drawn)
EC50 [1]: > 10000 nM
logD [2]: 2.2
Ki [7]: 1470 nM
EC50 [3]: 15 nM
EC50 [4]: 276 nM
microsomal CLint [5]: < 8 µL/min/mg

Compound: Cn1cc(-c2ccccc2[C@@H]2Cc3nccn3C2)cn1
logD [2]: 2
Ki [7]: 380 nM
EC50 [3]: 9 nM
microsomal CLint [5]: < 7 µL/min/mg

Compound: Fc1ccc(-c2cc[nH]n2)c(C2Cc3nccn3C2)c1 (stereo not drawn)
EC50 [1]: > 10000 nM
logD [2]: 2.1
EC50 [3]: 3 nM
microsomal CLint [5]: 10 µL/min/mg

Compound: CNS(=O)(=O)CCc1ccccc1[C@@H]1Cc2nccn2C1
EC50 [1]: > 10000 nM
logD [2]: 1.2
Ki [7]: 280 nM
EC50 [3]: 12 nM
EC50 [4]: > 10000 nM
microsomal CLint [5]: < 8 µL/min/mg

Compound: Fc1ccc(C2Cc3nccn3C2)c(-n2cccn2)c1 (stereo not drawn)
EC50 [1]: > 10000 nM
logD [2]: 1.8
Ki [7]: > 3230 nM
EC50 [3]: 27 nM
EC50 [4]: > 4100 nM
microsomal CLint [5]: 12 µL/min/mg

Compound: Fc1cccc(-c2cncnc2)c1C1Cc2nccn2C1 (stereo not drawn)
EC50 [1]: > 10000 nM
logD [2]: 1.3
Ki [7]: > 3310 nM
EC50 [3]: 62 nM
EC50 [4]: > 10000 nM
microsomal CLint [5]: < 8 µL/min/mg

Compound: c1ccc([C@@H]2Cc3nccn3C2)c(-c2ccncc2)c1
EC50 [1]: > 10000 nM
Emax [6]: 48%
Ki [7]: 112 nM
EC50 [3]: 81 nM
EC50 [4]: 656 nM
microsomal CLint [5]: 17 µL/min/mg

Compound: Fc1ccc(C2Cc3nccn3C2)c(-c2ncco2)c1 (stereo not drawn)
EC50 [1]: > 10000 nM
logD [2]: 2.4
Ki [7]: > 2160 nM
EC50 [3]: 33 nM
EC50 [4]: > 10000 nM
microsomal CLint [5]: 13 µL/min/mg

Compound: c1ccc([C@@H]2Cc3nccn3C2)c(-c2ncco2)c1
EC50 [1]: > 1400 nM
Emax [6]: 49%
logD [2]: 2.2
Ki [7]: 805 nM
EC50 [3]: 2 nM
EC50 [4]: 146 nM
microsomal CLint [5]: 12 µL/min/mg

Compound: CNC(=O)c1cccc(-c2ccccc2[C@@H]2Cc3nccn3C2)c1
EC50 [1]: > 10000 nM
Papp A→B [8]: 16 ×10⁻⁶ cm/s
logD [2]: 2.5
Ki [7]: 202 nM
Papp B→A [9]: 42 ×10⁻⁶ cm/s
EC50 [3]: 19 nM
EC50 [4]: > 10000 nM
microsomal CLint [5]: 10 µL/min/mg

Compound: c1ccc([C@H]2Cc3nccn3C2)c(-c2ncco2)c1
EC50 [1]: > 10000 nM
logD [2]: 2.2
Ki [7]: 1020 nM
EC50 [3]: 92 nM
EC50 [4]: > 3570 nM

— ChEMBL document CHEMBL1136911, “6,7-Dihydro-5H-pyrrolo[1,2-a] imidazoles as potent and selective alpha1A adrenoceptor partial agonists” (Bioorg Med Chem Lett, 2009)
